Experimental findings from PMC4066874 (Immunity, 2014) are described below.

Series [1] concerns RORγt occupancy at genomic binding sites. The experiment in a line: ChIP-seq for RORγt in Th17 cells treated with compound. Type of series: cell-based, mouse. To be noted: for RORγt sites with decreased (lower) ChIP signal: 2.5 μM TMP778, 10 μM TMP920, 96 h. The method in brief:
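Naive CD4+CD62Lhigh CD25− T cells (MACS then FACS sorted) were activated on plate-bound anti-CD3 and anti-CD28 (2 μg/ml each) with IL-6 (20 ng/ml) and TGF-β1 (1 ng/ml), plus IL-23 (10 ng/ml) from 48 h. Test compound (2.5 or 10 μM) or DMSO was present for 96 h. ChIP used anti-RORγt (AFKJS-9), with isotype IgG and RORγt-deficient cells as controls. Sequencing was single-end 36 bp.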

Series [2] has as its system experimental autoimmune encephalomyelitis (EAE).
Series [3] concerns IL-17 production in Th17 cell cultures. Put plainly: IL-17 production during Th17 cell differentiation in vitro. Type of series: cell-based, mouse. To be noted: for effect on IL-17 production in Th17 cell cultures: Digoxin at 10 μM, TMP778 over a much broader dose range; for concentration at which the inhibitory effect on IL-17 production was lost: Th17 cell-polarizing conditions.

Series [4] has as its system primary naïve CD4+ T cells under Th17 cell-polarizing conditions. The experiment in a line: cell proliferation of naïve CD4+ T cells under Th17 cell-polarizing conditions. Conditions: not RORγt-dependent.
Another series has as its system GATA3 protein. Put plainly: GATA3 protein expression in Th17 cells. It is filed as cell-based, mouse. Conditions: Th17 cells treated with compound.
Series [5] has as its system CCR6- memory human T cells. Put plainly: transcription in human CCR6- memory T cells. It is filed as cell-based.
Another series concerns the target T1, RORγ (Homo sapiens, UniProt P51449).
T1 sequence (P51449 1-518): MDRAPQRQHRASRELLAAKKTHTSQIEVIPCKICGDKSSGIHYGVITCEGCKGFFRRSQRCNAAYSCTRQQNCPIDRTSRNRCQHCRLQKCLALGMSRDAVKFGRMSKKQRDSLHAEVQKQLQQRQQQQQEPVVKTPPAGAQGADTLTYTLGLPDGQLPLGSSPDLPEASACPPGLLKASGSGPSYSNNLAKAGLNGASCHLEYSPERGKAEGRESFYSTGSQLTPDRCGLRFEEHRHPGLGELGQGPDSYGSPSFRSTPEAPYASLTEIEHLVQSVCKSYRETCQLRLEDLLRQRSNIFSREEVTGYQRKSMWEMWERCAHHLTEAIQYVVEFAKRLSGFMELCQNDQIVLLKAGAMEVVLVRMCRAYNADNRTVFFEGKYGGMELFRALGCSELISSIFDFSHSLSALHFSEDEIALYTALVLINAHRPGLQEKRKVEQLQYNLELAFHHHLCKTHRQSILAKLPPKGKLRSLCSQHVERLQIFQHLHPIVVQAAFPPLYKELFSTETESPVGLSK
The experiment in a line: cell-based nuclear receptor reporter.

Another series addresses T2, RORβ (Homo sapiens, UniProt Q92753).
T2 sequence (Q92753 1-470): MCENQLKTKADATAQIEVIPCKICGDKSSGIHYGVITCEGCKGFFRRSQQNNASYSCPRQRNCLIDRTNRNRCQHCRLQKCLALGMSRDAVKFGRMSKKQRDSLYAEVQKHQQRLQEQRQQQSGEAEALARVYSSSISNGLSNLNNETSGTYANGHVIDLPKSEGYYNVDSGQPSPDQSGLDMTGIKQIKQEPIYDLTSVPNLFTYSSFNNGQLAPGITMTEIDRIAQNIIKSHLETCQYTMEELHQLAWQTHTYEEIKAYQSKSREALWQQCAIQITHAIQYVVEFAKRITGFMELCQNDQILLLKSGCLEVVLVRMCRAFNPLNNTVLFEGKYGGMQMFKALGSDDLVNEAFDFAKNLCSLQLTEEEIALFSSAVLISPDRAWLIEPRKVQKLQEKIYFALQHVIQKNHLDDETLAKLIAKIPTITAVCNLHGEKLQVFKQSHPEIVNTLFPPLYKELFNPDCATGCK
Put plainly: cell-based nuclear receptor reporter.

For series [6], the target named is 22 other nuclear receptors. Put plainly: luciferase assays for 22 other nuclear receptors. It is filed as cell-based. Conditions: read-out: IC50 in luciferase assays for 22 other nuclear receptors.
A further series concerns the target T3, RORα (Homo sapiens, UniProt P35398).
T3 sequence (P35398 1-523): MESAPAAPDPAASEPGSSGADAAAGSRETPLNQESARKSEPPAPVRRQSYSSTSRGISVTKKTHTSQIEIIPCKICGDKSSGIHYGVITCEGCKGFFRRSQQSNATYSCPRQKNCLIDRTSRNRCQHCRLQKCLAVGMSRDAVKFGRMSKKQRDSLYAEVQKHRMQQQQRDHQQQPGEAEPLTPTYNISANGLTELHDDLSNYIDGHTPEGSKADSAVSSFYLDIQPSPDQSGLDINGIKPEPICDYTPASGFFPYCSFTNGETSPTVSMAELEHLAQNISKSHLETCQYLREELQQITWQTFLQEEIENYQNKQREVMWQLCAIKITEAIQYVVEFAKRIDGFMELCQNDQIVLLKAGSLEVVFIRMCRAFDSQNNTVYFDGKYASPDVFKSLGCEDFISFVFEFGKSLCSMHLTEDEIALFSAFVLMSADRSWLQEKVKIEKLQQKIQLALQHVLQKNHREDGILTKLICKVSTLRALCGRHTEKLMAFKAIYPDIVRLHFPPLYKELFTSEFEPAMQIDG
Put plainly: cell-based nuclear receptor reporter.

Series [7] concerns the target T4, RORγt ligand-binding domain (Homo sapiens, UniProt P51449).
T4 sequence (P51449 263-518 limits assumed): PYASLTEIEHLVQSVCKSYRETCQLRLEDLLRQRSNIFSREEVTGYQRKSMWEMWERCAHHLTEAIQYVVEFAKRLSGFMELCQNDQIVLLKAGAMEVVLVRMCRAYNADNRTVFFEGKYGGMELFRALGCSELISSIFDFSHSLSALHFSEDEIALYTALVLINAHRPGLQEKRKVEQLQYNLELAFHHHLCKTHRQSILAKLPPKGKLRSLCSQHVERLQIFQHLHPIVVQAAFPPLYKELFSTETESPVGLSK
Put plainly: FRET assay, RORγt ligand-binding domain and cofactor peptide SRC1. To be noted: read-out: IC50, inhibition of RORγt binding to the SRC1 peptide in the FRET assay. Type of series: biochemical.

The test system of series [8] is IL-17 production in CD4+ T cells. Put plainly: IL-17 production from differentiated Th17 cells. It is filed as cell-based, mouse. Conditions: WT CD4+ T cells, MOG35-55 plus IL-23, 4 days. A digest of the protocol:
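Female C57BL/6 mice (8–12 wk) were immunized s.c. in the flanks with MOG35-55 (100 μg/mouse) in CFA containing M. tuberculosis H37Ra extract. Draining LN cells were restimulated with MOG35-55 and IL-23 plus test compound or DMSO for 4 days. They were then given a 4 h PMA/ionomycin/GolgiStop restimulation, fixed and permeabilized, and stained intracellularly for IL-17 and IFNγ in CD4+ cells. Values are mean ± SD.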

In series [9] the test system is primary naïve CD4+ T cells under Th17 cell-polarizing conditions.

Like-named read-outs stand apart in the source and are kept apart here. Some results are limits rather than exact numbers.

Consider `C[C@H]1O[C@@H](O[C@H]2[C@@H](O)C[C@H](O[C@H]3[C@@H](O)C[C@H](O[C@H]4CC[C@@]5(C)[C@H](CC[C@@H]6[C@@H]5C[C@@H](O)[C@]5(C)[C@@H](C7=CC(=O)OC7)CC[C@]65O)C4)O[C@@H]3C)O[C@@H]2C)C[C@H](O)[C@@H]1O` [Digoxin, reference compound], for which the “effect on RORγt binding” value in [1] (10 μM Digoxin, 96 h) is on record as “intermediate”. Moreover, the “dose that caused mouse death” value in series [2] (per injection, subcutaneous twice daily) is greater than 100 µg. Further, in series [3], the “effect on IL-17 production in Th17 cell cultures” value is on record as “specifically inhibited IL-17 production” and the “concentration at which the inhibitory effect on IL-17 production was lost” value is less than 2.5 µM. For the same compound, the “concentration at which toxic effects on cell growth start” value (“concentration at which toxic effects” for short) in series [4] is greater than 10 µM.

Turning to `CCS(=O)(=O)c1ccc(CC(=O)Nc2cc(Cl)c(-c3ccccc3OC(F)(F)F)c(Cl)c2)cc1` [GSK805], the GATA3 protein expression result with GATA3 protein is on record as “increased GATA3 protein expression”. Moreover, the “effect on severity of EAE” value in series [2] (oral, 10 mg/kg daily from day 0) is listed as “efficiently ameliorate the severity of EAE”. The “Th17 cell responses in the CNS” value in series [2] (oral, 30 mg/kg, day 14) is given as “strongly inhibits Th17 cell responses”. Moreover, in series [3] (GSK805 at 0.5 μM, 4 days), the “inhibition of IL-17 production during Th17 cell differentiation” value is “comparable inhibition of IL-17 production as TMP778 at 2.5 μM”.

For `Cc1ccc([C@@H](NC(=O)Cc2ccc3oc([C@@H](O)c4c(C)noc4C)cc3c2)c2ccccc2)c(C)c1` [TMP778], in the series on GATA3 protein, the GATA3 protein expression result is on record as “increased expression of GATA3 protein”. For the same compound, in series [5], the “effect on transcription in population depleted for Th17 cells” value was “no differentially expressed genes with a fold cutoff over 1.5”. Moreover, the “new RORγt binding sites” value in series [1] (2.5 μM TMP778) worked out at 179. In series [1] (2.5 μM TMP778), the “new RORγt binding sites as share of peaks observed with compound” value is given as 8.2 % of peaks. The “RORγt sites with decreased (lower) ChIP signal” value in series [1] is listed as 55 % of sites. Besides, the IC50 – broadly, the point on the concentration scale where inhibition reaches its midpoint – was 17 nM at RORγ (read-out: IC50 for luciferase activity in RORγ assays); 1390 nM on RORβ (read-out: IC50 for RORβ, luciferase reporter); greater than 10000 nM in series [6]; 1240 nM at RORα (read-out: IC50 for RORα, luciferase reporter); 5 nM in [7]. In addition, on RORβ, the “IC50 fold higher for RORβ than in RORγ assays” value is “roughly 100 fold”. On RORα, the “IC50 fold higher for RORα than in RORγ assays” value was “roughly 100 fold”. Moreover, in series [8], the “inhibition of IL-17 production from differentiated Th17 cells” value is on record as “the most potent inhibition”. Further, the “percentage of IL-17+ T cells in the CNS” value in [2] (subcutaneous twice daily, day 21 after EAE induction) is given as “most strongly reduced the percentage of IL-17^+ T cells in the CNS”. The “concentration at which toxic effects” value in series [9] was greater than 2.5 µM. For the same compound, the “effect on IL-17 production in Th17 cell cultures” value in series [3] is “efficiently decreased IL-17 production”.

For the compound `Cc1ccc(C(NC(=O)Cc2ccc(OCc3c(C)noc3C)cc2)c2ccccc2)c(C)c1` (stereo not shown) [TMP920], the “RORγt sites with decreased (lower) ChIP signal” value in series [1] was 77 % of sites. For the same compound, the 50% inhibitory concentration (IC50) at RORγ (read-out: IC50 in RORγ assays) is 1100 nM; in series [6], greater than 10000 nM; in [7] it was 30 nM. The “concentration at which toxic effects” value in [9] is greater than 10 µM. The “concentration at which the inhibitory effect on IL-17 production was lost” value in series [3] was less than 2.5 µM.
